# From PubChem
# Only some compounds are listed: those with a hit (about 1.3% of all), similar ones and a draw of the others.
# RBBP9 inhibitor = human RBBP9 inhibitors, primary screen, biochemical, fluorescence polarization, FP-Rh probe, HTS; recombinant RBBP9; hit rate 0.2% among 220,000; inhibition, % at 7.94 µM;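 active = inhibition above the campaign mean of all tested compounds plus 3 SD, cut at about 14% in these data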;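 also: plate controls were DMSO wells with RBBP9 for no effect and wells lacking RBBP9 protein for full effect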
# Target sequence (O75884 whole entry, looked up): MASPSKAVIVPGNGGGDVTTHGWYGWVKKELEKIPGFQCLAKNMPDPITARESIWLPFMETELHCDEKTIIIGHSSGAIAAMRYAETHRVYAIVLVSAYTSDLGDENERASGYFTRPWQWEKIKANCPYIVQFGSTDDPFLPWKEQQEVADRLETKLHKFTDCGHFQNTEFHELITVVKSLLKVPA
#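 System: RBBP9 protein / Quantity: 2.5 µM RBBP9 dispensing solution, before mixing / Also added: Serine-hydrolase probe FP-Rh, 375 nM pre-mixing / Dosing: 7.94 µM single dose, 0.794% DMSO / Timing: enzyme-compound preincubation 30 min, then probe labeling 45 min, 25 °C / Signal: FP readout at 525/598 nm / Controls: DMSO-treated enzyme wells and wells lacking RBBP9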
# LYPLA1 inh = LYPLA1 inhibitors, primary screen, counter-screen for PME1 inhibitor project, biochemical, fluorescence polarization, FP-Rh probe ABPP; Acyl-protein thioesterase 1 (Homo sapiens), O75608; recombinant LYPLA1; inhibition, % at 5.9 µM; hit rate 0.16% among 320,000; AID 2174, 2009;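 active = inhibition above the mean of all tested compounds plus 3 SD, set per campaign, cut at about 14% in these data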;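 also: inhibitors block serine hydrolase probe labeling of LYPLA1 so polarization falls; 0% = enzyme with DMSO and 100% = wells lacking LYPLA1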
# Target sequence (O75608 whole entry, looked up): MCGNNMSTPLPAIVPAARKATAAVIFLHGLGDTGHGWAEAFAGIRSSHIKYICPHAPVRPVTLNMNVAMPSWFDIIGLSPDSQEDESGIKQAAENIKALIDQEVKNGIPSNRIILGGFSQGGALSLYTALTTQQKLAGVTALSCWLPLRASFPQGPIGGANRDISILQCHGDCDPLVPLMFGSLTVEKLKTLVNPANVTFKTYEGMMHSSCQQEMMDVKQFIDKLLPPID
# PME-1 inh = PME-1 inhibitors via competitive probe labeling, primary screen, biochemical, fluorescence polarization, FP-Rh probe, HTS | recombinant PME-1 | hit rate 0.53% among 320,000 | inhibition, % at 5.9 µM | Protein phosphatase methylesterase 1 (Homo sapiens), Q9Y570 | AID 2130, 2009;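 active = inhibition above the campaign mean of all compounds plus 3 SD, cut at about 26% in these data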;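 also: competitive labeling of PME-1 active site by serine hydrolase directed probe; 0% = PME-1 with DMSO and 100% = wells lacking PME-1 enzyme; inhibitors block probe labeling so polarization falls and inhibition rises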
# PAD4 FP inh = human PAD4 inhibitors, primary screen, biochemical, fluorescence polarization, 1536-well format; recombinant PAD4, RCA probe fluorescence polarization; inhibition, % at 6.36 µM; hit rate 0.41% among 330,000; AID 485272, 2010;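 active = percent inhibition above a cutoff equal to the mean of all tested compounds plus 3 SD, cut at about 15% in these data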;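 also: 0% = PAD4 with RCA probe and DMSO and 100% = probe without PAD4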
# LYPLA2 inh = LYPLA2 inhibitors, primary screen, counter-screen for PME1 inhibitor project, biochemical, fluorescence polarization, FP-Rh probe ABPP; hit rate 0.38% among 320,000; inhibition, % at 5.9 µM; recombinant LYPLA2; Acyl-protein thioesterase 2 (Homo sapiens), O95372;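 active = inhibition above the screen-wide mean plus 3 SD, limit set per campaign, cut at about 26% in these data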;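 also: 0% = LYPLA2 with DMSO and 100% = wells lacking LYPLA2 enzyme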
# Target sequence (O95372 whole entry, looked up): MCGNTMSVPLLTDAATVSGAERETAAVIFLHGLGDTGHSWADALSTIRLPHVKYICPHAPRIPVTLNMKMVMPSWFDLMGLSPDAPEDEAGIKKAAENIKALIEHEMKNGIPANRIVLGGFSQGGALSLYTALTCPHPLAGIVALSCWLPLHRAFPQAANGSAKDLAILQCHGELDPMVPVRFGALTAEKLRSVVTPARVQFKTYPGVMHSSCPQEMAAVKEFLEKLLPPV
# Fam108B inh = mouse Fam108B serine hydrolase inhibitors, primary screen, counter-screen for RBBP9 inhibitor project, biochemical, fluorescence polarization | inhibition, % at 9.51 µM | hit rate 0.33% among 300,000 | recombinant Fam108B, FP-Rh probe fluorescence polarization;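 active = inhibition above the screen mean inhibition plus 3 SD, computed separately per campaign, cut at about 18% in these data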;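 also: inhibitors lower polarization as less probe binds the enzyme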
# PAD4 FP conf = human PAD4 inhibitors, confirmation, biochemical, fluorescence polarization. shares compounds with PAD4 FP inh. recombinant PAD4, RCA probe fluorescence polarization. inhibition, % at 6.36 µM. hit rate 28% among 1,200;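 active = mean inhibition across replicates above the hit cutoff set by the earlier primary screen, cut at about 15% in these data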;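 also: inhibitors block active-site labeling by the probe so polarization falls; 0% = PAD4 with probe and DMSO and 100% = probe without PAD4 enzyme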
# * hit, by the source's call; / = no result shown.
SMILES,RBBP9 inhibitor,LYPLA1 inh,PME-1 inh,PAD4 FP inh,LYPLA2 inh,Fam108B inh,PAD4 FP conf
CC1=NN(c2ccc(Cl)cc2)C(=O)C1C(c1ccccc1O)c1c(C)[nH]n(-c2ccc(Cl)cc2)c1=O (stereo not drawn),7,7,12,67*,21,17,-8
Cc1ccccc1OCC(=O)NNC(=S)NC(=O)c1ccccc1[N+](=O)[O-],-7,0,-6,3,-3,0,/
Cc1ccc2nc3n(c2c1)CCCN3,/,3,5,-2,2,0,/
O=c1cc2oc3cc(O)c(O)cc3c(-c3ccccc3O)c-2cc1O,13,/,/,/,/,/,/
Cc1ccc(-n2nc(C)c3c2OC(N)=C(C#N)C3c2ccc(F)cc2)cc1 (stereo not drawn),-2,3,5,43*,3,6,-1
Cc1nn(-c2cccc(Cl)c2)c2c1C(c1cccnc1)C(C#N)=C(N)O2 (stereo not drawn),-3,-1,0,62*,-3,4,-8
CN(C)S(=O)(=O)c1cccc(NC(=O)C2CCN(S(=O)(=O)c3cccs3)CC2)c1,/,/,/,0,/,/,/
CCc1nnc(N/N=C\c2ccc(OC(C)=O)c(OC)c2)n1N,/,0,1,25*,4,2,0
CC(=O)OCCNc1cc(SCc2ccco2)c2nonc2c1[N+](=O)[O-],-4,-7,1,16*,-2,10,-4
CCN(CC)C(=O)CSc1nnc(-c2ccccc2)c(-c2ccccc2)n1,-5,-2,3,15*,-3,9,7
CS(=O)(=O)Nc1cccc(C2=NN(S(C)(=O)=O)C(c3ccc4c(c3)OCO4)C2)c1 (stereo not drawn),-5,-3,15,-1,5,2,/
O=S(=O)(Nc1ccc(O)c2ccccc12)c1cccs1,/,-1,1,21*,1,4,-5
COc1ccc(NC(=O)CCS(=O)(=O)c2ccc(OC)cc2)cc1,9,-3,-2,20*,-10,-6,7
Cc1ccc(Cl)cc1N1CCN(C(=O)CNC(=O)c2ccc(Br)o2)CC1,/,-1,-2,-2,0,/,/
C/C(=N\NC(=O)C(=O)Nc1cccc(Cl)c1C)c1ccncc1,3,1,-2,25*,-5,5,2
CCOC(=O)c1sc2nc(C)cc(C)c2c1N,-7,3,-4,3,-3,-3,/
COc1ccc(OC(=O)COc2ccc(Cl)cc2)cc1,/,-4,-7,-1,-8,2,/
O=C(NC(=S)Nc1ccc(F)c([N+](=O)[O-])c1)c1ccccc1F,-4,-3,5,17*,-8,3,3
COc1ccc(C)cc1N(C(=O)c1ccccc1F)c1nc2ccccc2s1,-6,-6,0,29*,-3,-5,29*
O=C(O)c1ccccc1NS(=O)(=O)c1cccc(-n2sc3ccccc3c2=O)c1,/,-1,0,43*,-6,7,33*
C/C(=C\C(=O)c1ccc(F)cc1)Nc1ccc(N2CCOCC2)cc1,5,1,2,39*,4,12,7
O=S(=O)(Nc1cc(Sc2cccc3cccnc23)c(O)c2ccccc12)c1ccc(F)cc1,2,-2,12,29*,5,6,3
COc1cc(C(C[N+](=O)[O-])c2c(C)cc3ccccn23)ccc1O (stereo not drawn),/,-2,9,60*,10,1,-3
CC(=O)Nc1cccc(C(=O)N/N=C/c2ccc(F)cc2)c1,-7,0,2,-1,-2,2,/
Cc1cc2c(c(=O)o1)C(c1ccc([N+](=O)[O-])o1)C(C#N)=C(N)O2 (stereo not drawn),1,7,12,27*,10,6,2
SMILES,RBBP9 inhibitor,LYPLA1 inh,PME-1 inh,PAD4 FP inh,LYPLA2 inh,Fam108B inh,PAD4 FP conf
COC(=O)c1c(C)[nH]c(-c2csc(N)n2)c1C,-2,1,7,-3,-4,6,/
O=C1c2ccc(-c3ccc(F)cc3OCc3ccccc3)cc2S(=O)(=O)c2cccc(C(=O)N3CCCC3)c21,/,3,3,17*,18,/,15*
O=C(Nc1nc(=O)c2ccccc2s1)c1ccccc1,-8,-1,-9,24*,-2,3,2
Cc1ccc(S(=O)(=O)N(Cc2ccccc2F)C(=O)N2CCN(C)CC2)cc1,/,-4,-2,0,-2,1,/
COc1ccc(N2C(=O)CSC23C(=O)N(CC(=O)NC2CCCC2)c2ccccc23)cc1 (stereo not drawn),/,-4,2,16*,2,0,14
Cc1ccc(S(=O)(=O)N2CCCC2=O)c(C)c1N(C)S(C)(=O)=O,/,3,-2,16*,2,1,4
CS(=O)(=O)c1cccc(C(=O)NCc2ccccc2)c1,0,-4,1,35*,-4,0,5
COc1ccc(C2(c3ccc(OC)cc3)NC(=O)N(CC(=O)NC3CCCC3)C2=O)cc1,/,-1,-6,4,-1,-1,/
Cc1c(C(=O)Oc2ccc(-c3cnc4ccccc4n3)cc2)cccc1[N+](=O)[O-],0,2,-4,62*,2,-2,57*
O=C1c2ccccc2-c2c1cccc2C(=O)N1CCN(C(=O)c2ccco2)CC1,-14,3,3,10,-1,3,/
O=C1N=C(N2CCOCC2)S/C1=C\c1cccs1,-4,0,0,2,4,-5,/
COc1ccc(C(=O)NCC(C)(C)SCc2c(C)cc(C)cc2C)cc1,-9,-7,2,-1,-10,-10,/
O=C(CN1CCN(c2ccccn2)CC1)Nc1ccc(Cl)c(C(F)(F)F)c1,0,2,8,-1,3,-5,/
Oc1ccc(/C=N/Nc2cc(N3CCCC3)nc(N3CCCC3)n2)cc1,-2,-2,12,-6,2,1,/
Cc1cc(=O)n(-c2ccc(O)cc2)[nH]1,0,0,7,61*,0,2,-3
CCOC(=O)C1(Cc2ccccc2)C(=O)Nc2ccccc21 (stereo not drawn),/,-1,5,1,5,3,/
